Results as given in ChEMBL document CHEMBL1154783, “Study of 1,4-dihydropyridine structural scaffold: discovery of novel sirtuin activators and inhibitors” (2009).
The source made the active and inactive calls. The calls are words filed in the database; no cut-off is given here.

Assays:
[1] = Inhibition of human MSC senescence assessed as appearance of senescence-associated beta-galactosidase positive cells at 50 uM after 48 hrs by optic microscopy relative to control; type: functional; parameters: scale not given: the % may be the effect or the level left
How it was run: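 Primary human MSC cultured 30 days (ninth passage), 3 × 10^5 cells/well, treated at 50 μM for 48 h. Cells fixed in 2% formaldehyde/0.2% glutaraldehyde, then stained overnight at 37 °C in pH 6 citrate/phosphate buffer with ferro/ferricyanide and 1 mg/mL X-Gal. Blue cells counted as % of total, with the control set as 100%.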

[2] = system: C2C12; assay: Increase in mitochondrial function in mouse C2C12 cells assessed as enhancement of mitochondrial density at 50 uM after 16 hrs by green FM dye straining-based fluorescence assay; type: functional, cell-based
How it was run: (§1)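 C2C12 myoblasts (3000 cells/well) treated for 16 h (overnight), with DMSO as control. Cells then stained with MitoTracker Green FM (200 nM) and fluorescence intensity read after subtracting background from unstained wells.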

[3] = system: MCF7; assay: Cell cycle arrest in human MCF7 cells assessed as accumulation at G1/S phase at 50 uM after 30 hrs by FACS analysis; type: functional, cell-based
[4] = molecular target: T1, NAD-dependent protein deacetylase sirtuin-2 (Homo sapiens) (UniProt Q8IXJ6); assay: Inhibition of human SIRT2 expressed in Escherichia coli at 50 uM after 1 hr by fluorescent biochemical assay
T1 sequence (whole entry): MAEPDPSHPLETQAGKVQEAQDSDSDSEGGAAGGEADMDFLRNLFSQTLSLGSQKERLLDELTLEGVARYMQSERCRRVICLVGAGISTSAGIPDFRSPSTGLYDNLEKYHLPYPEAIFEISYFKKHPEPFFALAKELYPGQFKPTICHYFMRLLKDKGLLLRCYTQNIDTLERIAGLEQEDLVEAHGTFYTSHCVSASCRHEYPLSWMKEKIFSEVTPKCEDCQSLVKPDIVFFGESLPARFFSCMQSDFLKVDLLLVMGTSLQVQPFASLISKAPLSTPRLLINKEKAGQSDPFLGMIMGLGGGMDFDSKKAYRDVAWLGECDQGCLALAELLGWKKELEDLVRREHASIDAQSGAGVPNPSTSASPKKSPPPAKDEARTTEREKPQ
How it was run: (§2)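 Fluor de Lys two-step assay with human SIRT1 (full length, 747 aa), SIRT2 (389 aa) or SIRT3 catalytic fragment ([…]), all expressed in E. coli. Enzyme was set at 1 U/well for SIRT1 and 5 U/well for SIRT2/SIRT3. Developer was then added for 15 min at 37 °C. Read at ex 355/em 460 nm, triplicates, background-subtracted, with autofluorescence controls for activators.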

[5] = system: MCF7; assay: Induction of apoptosis in human MCF7 cells assessed as caspase 3/7 activity at 50 uM after 30 hrs by FACS analysis; type: functional, cell-based
[6] = system: U937 (Homo sapiens); assay: Induction of granulocyte differentiation in human U937 cells assessed as increase in phycoerythrine-conjugated CD11c expression at 50 uM after 30 hrs by propidium iodide staining-based FACS analysis
[7] = system: U-937; assay: Induction of apoptosis in human U937 cells assessed as caspase 3/7 activity at 50 uM after 30 hrs by FACS analysis; type: functional
How it was run: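 U937 cells given 50 μM for 30 h. Apoptosis measured as caspase 3-7 activity by FACS.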

[8] = molecular target: T2, NAD-dependent protein deacetylase sirtuin-1 (Homo sapiens) (UniProt Q96EB6); assay: Inhibition of human SIRT1 expressed in Escherichia coli at 50 uM after 1 hr by fluorescent biochemical assay; how it was run: as §2
T2 sequence (whole entry): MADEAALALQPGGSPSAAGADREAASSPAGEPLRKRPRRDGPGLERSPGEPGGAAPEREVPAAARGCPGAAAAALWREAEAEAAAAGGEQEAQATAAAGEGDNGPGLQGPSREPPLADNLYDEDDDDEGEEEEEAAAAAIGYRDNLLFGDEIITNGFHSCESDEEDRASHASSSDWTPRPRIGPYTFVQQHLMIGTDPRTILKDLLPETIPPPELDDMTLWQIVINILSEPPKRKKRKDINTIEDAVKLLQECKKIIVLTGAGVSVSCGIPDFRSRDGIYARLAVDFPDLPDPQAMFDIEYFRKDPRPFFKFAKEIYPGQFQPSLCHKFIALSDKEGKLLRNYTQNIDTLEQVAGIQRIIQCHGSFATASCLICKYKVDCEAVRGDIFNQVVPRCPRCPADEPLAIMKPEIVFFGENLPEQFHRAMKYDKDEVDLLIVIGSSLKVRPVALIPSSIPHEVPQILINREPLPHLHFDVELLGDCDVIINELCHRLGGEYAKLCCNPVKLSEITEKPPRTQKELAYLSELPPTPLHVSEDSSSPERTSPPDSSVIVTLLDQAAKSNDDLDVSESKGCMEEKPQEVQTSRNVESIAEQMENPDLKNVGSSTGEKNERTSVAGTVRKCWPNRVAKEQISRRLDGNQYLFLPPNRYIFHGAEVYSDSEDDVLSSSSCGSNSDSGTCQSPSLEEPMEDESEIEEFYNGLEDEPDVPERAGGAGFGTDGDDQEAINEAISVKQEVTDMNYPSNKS

[9] = molecular target: T3, NAD-dependent protein deacetylase sirtuin-3, mitochondrial (Homo sapiens) (UniProt Q9NTG7); assay: Inhibition of human SIRT3 expressed in Escherichia coli at 50 uM after 1 hr by fluorescent biochemical assay; how it was run: as §2
T3 sequence (whole entry): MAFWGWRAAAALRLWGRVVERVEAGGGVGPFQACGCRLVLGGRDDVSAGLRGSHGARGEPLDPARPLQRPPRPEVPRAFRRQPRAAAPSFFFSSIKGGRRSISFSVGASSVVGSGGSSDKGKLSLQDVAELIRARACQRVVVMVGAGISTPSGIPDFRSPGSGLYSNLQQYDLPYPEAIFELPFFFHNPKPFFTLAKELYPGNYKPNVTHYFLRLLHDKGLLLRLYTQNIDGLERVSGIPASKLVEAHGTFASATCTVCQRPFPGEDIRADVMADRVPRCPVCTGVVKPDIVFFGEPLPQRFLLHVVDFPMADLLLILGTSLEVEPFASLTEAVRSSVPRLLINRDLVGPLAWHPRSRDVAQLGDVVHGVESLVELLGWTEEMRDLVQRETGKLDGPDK

[10] = molecular target: T1, NAD-dependent protein deacetylase sirtuin-2 (Homo sapiens); assay: Activation of human SIRT2 expressed in Escherichia coli after 1 hr by fluorescent biochemical assay; how it was run: as §2
[11] = molecular target: T2, NAD-dependent protein deacetylase sirtuin-1 (Homo sapiens); assay: Activation of human SIRT1 expressed in Escherichia coli after 1 hr by fluorescent biochemical assay; how it was run: as §2
[12] = molecular target: T3, NAD-dependent protein deacetylase sirtuin-3, mitochondrial (Homo sapiens); assay: Activation of human SIRT3 expressed in Escherichia coli after 1 hr by fluorescent biochemical assay; how it was run: as §2
[13] = system: U-937; assay: Cell cycle arrest in human U937 cells assessed as accumulation at G1/S phase at 50 uM after 30 hrs by FACS analysis; type: functional, cell-based
How it was run: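 U937 cells given 50 μM for 30 h. 2.5 × 10^5 cells lysed in hypotonic buffer (0.1% Triton X-100, 0.1% sodium citrate, 50 μg/mL PI, RNase A) for 30 min in the dark, then DNA content measured by flow cytometry. Done in triplicate.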

[14] = molecular target: T1, NAD-dependent protein deacetylase sirtuin-2 (Homo sapiens); assay: Activation of human SIRT2 expressed in Escherichia coli at 1 to 50 uM after 1 hr by fluorescent biochemical assay; how it was run: as §2
[15] = molecular target: T4, Peroxisome proliferator-activated receptor gamma coactivator 1-alpha (Homo sapiens) (UniProt Q9UBK2); assay: Stimulation of PGC1-alpha-mediated transcriptional activity of mTFA promoter in mouse C2C12 cells expressing NRF1 site after 16 hrs by luciferase reporter gene assay; type: cell-based
T4 sequence (whole entry): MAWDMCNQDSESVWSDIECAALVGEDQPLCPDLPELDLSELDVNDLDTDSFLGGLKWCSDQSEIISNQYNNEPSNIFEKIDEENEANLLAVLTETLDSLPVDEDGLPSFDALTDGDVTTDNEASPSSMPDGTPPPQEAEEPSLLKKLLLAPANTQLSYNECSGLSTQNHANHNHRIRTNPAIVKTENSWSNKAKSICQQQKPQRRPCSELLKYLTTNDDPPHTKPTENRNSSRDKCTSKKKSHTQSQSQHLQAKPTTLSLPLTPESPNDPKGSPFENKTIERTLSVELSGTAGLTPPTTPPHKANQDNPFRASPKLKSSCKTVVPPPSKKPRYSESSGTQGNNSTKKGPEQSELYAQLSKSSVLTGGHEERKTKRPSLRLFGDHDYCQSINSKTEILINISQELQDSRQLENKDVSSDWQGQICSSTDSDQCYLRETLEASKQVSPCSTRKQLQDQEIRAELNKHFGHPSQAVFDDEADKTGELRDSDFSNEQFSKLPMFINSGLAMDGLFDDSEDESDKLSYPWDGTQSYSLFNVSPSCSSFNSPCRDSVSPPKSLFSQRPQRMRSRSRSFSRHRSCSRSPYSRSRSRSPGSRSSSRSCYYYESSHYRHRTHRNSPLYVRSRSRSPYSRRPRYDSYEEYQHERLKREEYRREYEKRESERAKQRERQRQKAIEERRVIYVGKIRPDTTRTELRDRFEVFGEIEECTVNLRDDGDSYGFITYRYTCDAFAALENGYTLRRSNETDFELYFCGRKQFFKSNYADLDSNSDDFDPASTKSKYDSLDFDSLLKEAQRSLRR
How it was run: (§3)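 C2C12 myoblasts in DMEM with 10% heat-inactivated FCS were reverse-transfected (Lipofectamine) with a luciferase reporter carrying either the wild-type mTFA promoter or a mutant lacking the NRF1 site. Cells plated at 3000/well and treated for 16 h (overnight). Luciferase activity compared with DMSO-treated cells by Student's t-test.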

[16] = system: C2C12; assay: Increase in mitochondrial function in mouse C2C12 cells assessed as enhancement of mitochondrial density at 10 to 50 uM after 16 hrs by green FM dye straining-based fluorescence assay; type: functional, cell-based; how it was run: as §1
[17] = system: C2C12; assay: Stimulation of transcriptional activity of mTFA promoter in mouse C2C12 cells after 16 hrs by luciferase reporter gene assay; type: functional, cell-based; how it was run: as §3
[18] = system: U-937; assay: Induction of granulocyte differentiation in human U937 cells assessed as increase in phycoerythrine-conjugated CD11c expression at 50 uM after 30 hrs by propidium iodide staining-based FACS analysis; type: functional
How it was run: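 U937 cells given 50 μM for 30 h, then stained with CD11c-PE (or PE-mouse IgG1 control) for 30 min at 4 °C in the dark. Cells were resuspended in PBS with PI (0.25 μg/mL) and analyzed by FACS, with PI-positive cells excluded. Readout: CD11c+/PI− cells.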

[19] = system: MCF7; assay: Induction of granulocyte differentiation in human MCF7 cells assessed as increase in phycoerythrine-conjugated CD11c expression at 50 uM after 30 hrs by propidium iodide staining-based FACS analysis; type: functional, cell-based

Row | Structure (SMILES) | inhibition [4] | inhibition [8] | Activity [9] | Activity [11] | EC150 [12] [µM] | Activity [1] [%] | Activity [3] | Activity [5] | Activity [6] | Activity [7] [%] | Activity [13] | also measured
1 | Oc1ccc(/C=C/c2cc(O)cc(O)c2)cc1 [RESVERATROL] |  |  |  |  |  | 50 |  |  |  |  |  | Activity [2]: Active
2 | CCOC(=O)C1=CN(c2ccccc2)C=C(C(=O)OCC)C1c1ccccc1 | 51.3% | 63.6% |  |  |  |  | inactive | inactive | inactive | 3 |  | 
3 | O=C(O)C1=CN(Cc2ccccc2)C=C(C(=O)O)C1c1ccccc1 | inactive | inactive | inactive | Dose-dependent effect | 50 | 70 | inactive | inactive | inactive |  | Active | EC150 [10]: 15 µM; EC150 [11]: 1 µM
4 | NC(=O)C1=CN(Cc2ccccc2)C=C(C(N)=O)C1c1ccccc1 | inactive | inactive | inactive | Dose-dependent effect | > 50 | 65 | inactive | inactive | inactive |  | Active | Activity [14]: inactive
5 | CCOC(=O)C1=CN(Cc2ccccc2)C=C(C(=O)OCC)C1c1ccccc1 | inactive | inactive | inactive | Dose-dependent effect | 50 |  | inactive | inactive | inactive |  | Active | Activity [15]: Dose-dependent effect; Activity [16]: Active; EC150 [10]: 25 µM; Activity [17]: inactive; EC150 [11]: 1 µM
6 | CCOC(=O)C1=CN(CCc2ccccc2)C=C(C(=O)OCC)C1c1ccccc1 | 49.6% | 76.6% |  |  |  |  | inactive | inactive |  | 3 |  | Activity [18]: 12.3%; Activity [19]: inactive

Continued, in another order:

Row | inhibition [4] | inhibition [8] | Activity [9] | Activity [11] | EC150 [12] [µM] | Structure (SMILES) | Activity [1] [%] | Activity [3] | Activity [5] | Activity [6] | Activity [7] [%] | Activity [13] | also measured
7 | 53.7% |  |  |  |  | CCOC(=O)C1=CN(C2CC2)C=C(C(=O)OCC)C1c1ccccc1 |  | inactive | inactive | inactive | 3 |  | 
8 |  | 89.1% |  |  |  | NC(=O)C1=CN(c2ccccc2)C=C(C(N)=O)C1c1ccccc1 |  |  |  |  |  |  | 
9 |  | 86.6% |  |  |  | O=C(O)C1=CN(c2ccccc2)C=C(C(=O)O)C1c1ccccc1 |  |  |  |  |  |  | 
